Bioassay records: PubChem, Sanford-Burnham Center for Chemical Genomics
A selection: hits, their analogues and other compounds. The true share with any hit is near 1.4%.
CCR6 antagonist: antagonists of human CCR6 receptor; P51684; CHO-K1 CCR6 PathHunter beta-arrestin, luminescence, CCL20-stimulated; inhibition, % at 20 µM; hit rate 0.49% among 340,000;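 active means compounds whose inhibition of the agonist-driven luminescence signal at 20 µM reaches about 50%, limit read from the data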;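 further: cells stimulated with CCL20 at 14 nM final; plate controls were DMSO with CCL20 for no effect and DMSO without agonist for full effect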
CXCR6 block: inhibitors of human CXCR6 receptor; CHO-K1 PathHunter CXCR6 beta-arrestin, luminescence; inhibition, % at 20 µM; hit rate 0.36% among 360,000; in the data active means inhibition above about 34%, passing the limit was not always enough;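 further: antagonist mode with CXCL16 agonist at 10 nM final; 0% = 10 nM CXCL16 with DMSO and 100% = unstimulated wells without agonist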
A3A deaminase: blocks human APOBEC3A ssDNA deamination; inhibition, % at 20 µM; hit rate 0.41% among 330,000; recombinant A3A, FAM/TAMRA ssDNA deamination fluorescence; P31941;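 active means at least 40% inhibition at 20 µM here, with at most 30% in a related deaminase screen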;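 further: plate controls were A3A with DMSO for no effect and wells lacking A3A enzyme for full effect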
Target sequence (P31941 whole entry, looked up): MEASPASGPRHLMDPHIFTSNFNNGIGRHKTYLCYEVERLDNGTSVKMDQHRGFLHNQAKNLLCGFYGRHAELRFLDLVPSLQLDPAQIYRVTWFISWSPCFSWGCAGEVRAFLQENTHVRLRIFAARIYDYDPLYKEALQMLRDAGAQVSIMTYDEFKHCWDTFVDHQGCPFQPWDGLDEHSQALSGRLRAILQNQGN
APJ antagonist: antagonists of human APJ apelin receptor; P35414; CHO-K1 APJ beta-arrestin complementation, luminescence; inhibition, % at 20 µM; hit rate 0.32% among 330,000; AID 2521;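 active means inhibition above about 40% at 20 µM, limit read from the data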;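 further: cells challenged with 10 nM apelin-13 agonist together with compound; plate controls were apelin-13 plus DMSO wells for no effect and DMSO wells lacking apelin-13 for full effect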
A3G deaminase: inhibitors of human APOBEC3G DNA deaminase; hit rate 0.28% among 330,000; inhibition, % at 20 µM; AID 493012; Q9HC16; recombinant A3G, ssDNA deamination FAM/TAMRA fluorescence;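 active means inhibition of at least 40% at 20 µM, with no more than 30% in the related APOBEC3A deaminase screen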;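 further: plate controls were DMSO wells with A3G for no effect and wells lacking A3G enzyme for full effect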
Target sequence (Q9HC16 whole entry, looked up): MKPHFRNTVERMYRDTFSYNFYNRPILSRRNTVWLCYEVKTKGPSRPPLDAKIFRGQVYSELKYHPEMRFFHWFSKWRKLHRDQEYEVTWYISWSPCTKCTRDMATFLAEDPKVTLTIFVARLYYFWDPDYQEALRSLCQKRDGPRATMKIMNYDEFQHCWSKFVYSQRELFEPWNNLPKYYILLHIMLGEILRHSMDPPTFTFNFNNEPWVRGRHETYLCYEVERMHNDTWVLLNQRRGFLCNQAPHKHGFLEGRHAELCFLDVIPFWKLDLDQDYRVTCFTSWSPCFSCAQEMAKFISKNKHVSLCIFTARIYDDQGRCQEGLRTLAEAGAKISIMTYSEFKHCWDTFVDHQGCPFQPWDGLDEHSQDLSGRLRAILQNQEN
APJ ag: agonists of human APJ apelin receptor; CHO-K1 APJ PathHunter beta-arrestin, luminescence; 0% DMSO wells, 100% apelin; activation, % at 20 µM; hit rate 0.11% among 330,000; AID 2520;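 active means activation more than six SD over the plate average, tested at 20 µM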;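 further: 0% = DMSO alone and 100% = apelin-13 at 10 nM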
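Assay system – PathHunter CHO-K1 APJ (AGTRL-1) beta-arrestin reporter cells · Compound – one dose, 20 µM compound, 1% DMSO · Timing – compound 90 min 25 °C, reagent 1 h · Measured by – luminescence from split beta-galactosidase complementation, Galacton Star/Emerald II substrate · Measure – beta-arrestin recruitment to APJ as agonist activity, luminescent signal · Benchmarks – DMSO vs Apelin-13 10 nM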
A3A conf: confirmation of human APOBEC3A DNA deaminase inhibitors. shares compounds with A3A deaminase. recombinant A3A, ssDNA deaminase UDG fluorescence assay. inhibition, % at 20 µM. hit rate 63% among 1,400. AID 493151;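 active means inhibition reaching a set limit, 80% of the first screen's cutoff, at 20 µM in any replicate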;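 further: plate controls were DMSO wells with A3A for no effect and wells lacking A3A enzyme for full effect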
UDG ctr A3A: inhibits UDG, flagging false APOBEC3A inhibitors | inhibition, % at 20 µM | shares compounds with A3A deaminase | UDG counterscreen, FAM/TAMRA uracil oligo fluorescence | 1,000 tested, under 10 active | AID 504714; call rule not given here
The depositor's hits bear a star; · = no result given; + = active, no number.

SMILES | CCR6 antagonist | CXCR6 block | A3A deaminase | APJ antagonist | A3G deaminase | APJ ag | A3A conf | UDG ctr A3A
CCCn1c(N)c(C(=O)CSc2ncn[nH]2)c(=O)n(C)c1=O | 6.8 | -5.7 | -4.1 | 11.0 | -7.1 | -0.6 | · | ·
CC(=O)NC(CC(=O)NC1CCCCCC1)c1ccccc1 (stereo unspecified) | 14.0 | -1.4 | 45.5* | -8.9 | -4.1 | -1.8 | 32.3* | -1.6
COc1ccc2nc(NC(=O)c3ccc(-c4cccc([N+](=O)[O-])c4)o3)sc2c1 | · | · | 52.5* | 3.7 | 14.3 | -3.7 | 32.1* | ·
CCC(C)c1ccccc1NC(=O)c1cccc(-n2cnnn2)c1 (stereo unspecified) | 11.4 | -8.3 | 52.2* | -0.5 | 1.9 | -2.3 | 33.7* | -37.5
C[N+]1(C)CCC(=C2c3ccccc3CC(=O)c3sccc32)CC1 | 1.8 | -6.9 | 52.2* | 17.5 | 27.6 | -4.2 | 53.2* | ·
CCC[n+]1c(C)sc2c(OC)ccc(OC)c21 | 7.5 | 3.0 | 43.7* | 16.6 | 18.9 | -1.3 | 19.5* | -0.8
CCN1CCN(c2ccc(NC(=O)c3ccc(Cl)c(S(=O)(=O)N4CCCC4)c3)cc2)CC1 | 13.4 | -0.3 | 40.0* | 4.1 | 1.5 | 6.1 | 15.2 | ·
O=C(COC(=O)c1nc(Cl)c(Cl)c(Cl)c1Cl)c1ccc[nH]1 | 0.9 | 37.2 | 44.9* | 9.1 | 12.8 | -1.8 | 3.8 | ·
O=[N+]([O-])c1ccc(O)c(/C=N/n2c(-c3ccccc3)n[nH]c2=S)c1 | 13.4 | 13.2 | -8.2 | 22.0 | 26.3 | -4.3 | · | ·
Cc1cc2nc(CN(C)C(=O)C3CCC(=O)N(C4CCCC4)C3)[nH]c2cc1C (stereo unspecified) | · | 0.1 | · | · | · | · | · | ·
COc1cc(/C=C/c2cccc[n+]2C)ccc1OCC(=O)Nc1ccccc1C | -6.7 | -7.1 | 82.2* | 22.1 | 23.4 | 0.6 | 72.5* | -0.4
CC(C)Oc1cccc(C(=O)NC(=S)N2CCN(c3ccc(C(F)(F)F)cc3[N+](=O)[O-])CC2)c1 | 37.5 | 27.3 | 2.0 | 5.7 | -5.0 | 0.2 | · | ·
Cc1cc(NCCCCCCCNc2cc(C)nc3cc([N+](=O)[O-])ccc23)c2ccc([N+](=O)[O-])cc2n1 | 6.4 | -0.2 | · | · | · | · | · | ·
O=C1c2cccc3c([N+](=O)[O-])ccc(c23)C(=O)N1O | -15.6 | -13.2 | 30.1 | -55.3 | 1.1 | 6.9 | · | ·
COc1ccc(NC(=O)c2cc3ccccc3o2)cc1OC | 7.6 | -3.4 | -2.2 | 5.0 | -9.8 | -1.6 | · | ·
C[n+]1c(/C=C/c2ccc(O)cc2)ccc2ccccc21 | 14.9 | 10.7 | 57.3* | 23.5 | 27.6 | -3.9 | 75.3* | 5.3
CCOc1ccc(CCNC(=O)Cn2nc(C)n3cccc3c2=O)cc1OCC | -2.6 | 2.0 | 3.9 | -1.6 | 0.7 | 8.2 | · | ·
C=CCc1cccc(CNc2c(C)cc(C)cc2C)c1O | 1.5 | -6.2 | 1.1 | -15.5 | 7.5 | -1.8 | · | ·
COc1ccc(NC(=S)NC(NC(=O)c2cccc3ccccc23)C(Cl)(Cl)Cl)c([N+](=O)[O-])c1 (stereo unspecified) | 41.1 | 26.1 | -2.9 | 9.8 | -6.0 | -6.6 | · | ·
C=CCOc1ccc(C(=O)Nc2ccccc2C(=O)NCc2cccnc2)cc1 | 1.4 | -5.8 | 42.6* | 12.9 | 4.6 | 0.9 | 33.8* | -1.1
Cn1cnc(C(=O)N2CCN(C(=O)OC(C)(C)C)CC2)c1C(=O)N1CCN(C(=O)OC(C)(C)C)CC1 | -3.4 | -1.7 | 46.2* | -6.8 | 8.5 | -1.7 | 64.5* | -0.1
O=C(Nc1ccc(Br)cc1)c1cccc(-n2cnnn2)c1 | 22.3 | -5.0 | 50.5* | 15.6 | -2.0 | -0.4 | -5.0 | 2.3
CC(Oc1ccc(Br)cc1)C(=O)Nc1cc(Cl)ccc1N1CCN(C)CC1 (stereo unspecified) | 11.8 | -3.9 | 58.1* | 12.6 | 9.4 | -5.0 | 54.4* | -1.9
COc1ccc(NC(=O)N2CCc3ccccc3C2)c(OC)c1 | -1.2 | 0.5 | -1.5 | 7.7 | -0.5 | -1.1 | · | ·
C[C@@H]1CN([C@@H](C)CO)C(=O)c2cc(Br)cnc2O[C@H]1CN(C)Cc1cccnc1 | · | -0.1 | · | · | · | · | · | ·
SMILES | CCR6 antagonist | CXCR6 block | A3A deaminase | APJ antagonist | A3G deaminase | APJ ag | A3A conf | UDG ctr A3A
COC(=O)c1cc(=O)nc(NN=Cc2ccc(C)cc2)s1 | · | -5.2 | · | · | · | · | · | ·
Cc1ccc(S(=O)(=O)Cc2ccc(C(=O)N3CCc4ccccc4C3)o2)cc1 | 16.3 | -1.7 | 41.0* | 2.2 | 10.6 | 0.2 | 34.3* | -2.8
CCN(C(=O)COC(=O)/C=C/c1ccc2c(c1)OCO2)c1c(N)n(Cc2ccccc2)c(=O)[nH]c1=O | -1.8 | 3.6 | · | · | · | · | · | ·
CC(C)C[C@@H]1CN(CCCC[C@H]2CNC(=O)C(=O)N2CCC2CCCCC2)C(=O)C(=O)N1CC1CCCCC1 | · | -7.6 | · | · | · | · | · | ·
COC(=O)c1ccc2cn[nH]c2c1 | · | -0.4 | · | · | · | · | · | ·
O=C(c1cccc(S(=O)(=O)N2CCCCCC2)c1)N1CCN(c2ccccc2F)CC1 | 8.2 | -1.0 | -3.0 | 13.7 | -8.1 | 1.5 | · | ·
CC1=NOC(=O)/C1=C\c1ccc(-c2ccc(Br)cc2C(=O)O)o1 | 4.8 | 8.5 | 53.4* | -15.4 | 16.1 | 0.3 | + | 4.7
COc1ccc(CNc2cccnc2)c(OC)c1OC | 0.1 | 3.0 | · | · | · | · | · | ·
CCc1nn(C(C)C(=O)N(C)Cc2ccccc2)c(=O)c2cc3occc3n12 (stereo unspecified) | 25.5 | 5.2 | 1.8 | -16.9 | 4.7 | -3.7 | · | ·
CCCN(CCC)C1=CC(=[N+]2CCCC2)CC(C)(C)C1 | 20.9 | -1.2 | 59.9* | 9.3 | 27.2 | 0.9 | 31.4 | ·
CSc1ccc(CNc2ccccn2)cc1 | -5.8 | -6.9 | 48.2* | 9.6 | 8.9 | 2.5 | 2.6 | ·
O=C(NCC(c1ccco1)N1CCOCC1)c1ccc(F)cc1 (stereo unspecified) | 4.9 | -1.5 | 1.1 | 18.0 | -3.4 | 0.5 | · | ·
CCN1CCN(c2nc3ccccc3nc2C(C#N)S(=O)(=O)c2ccc(C)cc2)CC1 (stereo unspecified) | 2.8 | 7.5 | -0.7 | 1.8 | -9.8 | -0.8 | · | ·
CC(C)=CCCC1=CCC2C(=O)NNC(=O)C2C1 (stereo unspecified) | 3.3 | 2.3 | 58.5* | 7.8 | -7.0 | -4.3 | -0.7 | 2.0
C[N+]12CCCCC1C(COC(=O)c1ccc3c(c1)OCO3)CCC2 (stereo unspecified) | 3.4 | -5.1 | 58.1* | 5.8 | 27.7 | -1.7 | 47.9* | ·
O=C(O)C1CCCCC1C(=O)Nc1cccc(Br)c1 (stereo unspecified) | -6.9 | 1.9 | 94.3* | -5.0 | 24.1 | 4.9 | 90.9* | ·
CCN(CC)S(=O)(=O)c1cccc(C(=O)OCC(=O)NCCN2C(=O)CSC2=O)c1 | 8.2 | 7.2 | 1.5 | 6.1 | -6.8 | 1.0 | · | ·
